A selection: hits, their analogues and other compounds. The true share with any hit is near 3.1%.
rCAG RNA binder: molecules binding r(CAG) RNA repeats; r(CAG) RNA repeat, TO-PRO-1 dye displacement fluorescence; inhibition, % at 3 µM; actives 1.3% (n = 370,000);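 active means inhibition above the plate cutoff, the mean of all test compounds on that plate plus 3 SD, cut at about 35% in these data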;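 further: 0% = DMSO alone and 100% = 100 µM mitoxantrone as full dye displacement; higher means more dye released from RNA so lower well fluorescence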
CSN deneddyl inh: CSN deneddylation inhibition; inhibition, % at 12.5 µM; Q92905; actives 0.38% (n = 360,000); AID 651999; Purified CSN, SCF-Nedd8-OG deneddylation, fluorescence polarization;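 active means pattern-corrected inhibition above about 35%, with an unprinted fluorescence ratio check between 0.5 and 1.5, limit read from the data, passing the limit was not always enough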;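 further: 0% = enzyme with substrate and 100% = substrate without enzyme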
Target sequence (Q92905 whole entry, looked up, one chain of several): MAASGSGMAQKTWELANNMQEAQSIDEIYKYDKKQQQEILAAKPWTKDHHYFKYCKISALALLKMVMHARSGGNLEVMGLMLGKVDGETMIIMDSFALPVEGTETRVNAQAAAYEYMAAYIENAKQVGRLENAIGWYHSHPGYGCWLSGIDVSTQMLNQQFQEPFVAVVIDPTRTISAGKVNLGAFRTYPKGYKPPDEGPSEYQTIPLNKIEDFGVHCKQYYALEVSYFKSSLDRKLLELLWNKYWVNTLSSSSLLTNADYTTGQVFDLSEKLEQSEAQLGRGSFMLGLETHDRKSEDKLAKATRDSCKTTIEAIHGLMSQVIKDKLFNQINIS
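Assay system: Purified human Csn5 enzyme expressed in HEK293T cells | Amount: Enzyme 0.24 nM | Measured by: Fluorescence polarization readout | Medium: Tris/NaCl/DTT buffer, pH 7.5 | Compound dosing: One concentration, 12.5 µM, 0.25% DMSO | Times: 90 min incubation of compound, enzyme and substrate at room temperature | Control set: no-enzyme wells high, enzyme-with-substrate wells low | Read-out: % inhibition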
ATG4B inh: inhibitors of human ATG4B cysteine protease; inhibition, % at 8.33 µM; ATG4B cleavage of LC3-PLA2, NBD-HPC fluorescence, 1 h; AID 504462; actives 0.51% (n = 340,000); Q9Y4P1; in the data active means inhibition above about 40%
MBD2 inh: MBD2-methylated oligo binding inhibition; inhibition, % at 4.4 µM; AID 686964; actives 0.31% (n = 370,000); TR-FRET, MBD2 binding to methylated oligonucleotide; Q9UBB5; in the data active means inhibition above about 13%
UHRF1 binding: blocks human UHRF1 binding to methylated DNA; inhibition, % at 4.4 µM; AID 687016; Q96T88; UHRF1 binding to methylated oligo, TR-FRET; actives 0.75% (n = 370,000);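 further: UHRF1 SRA domain binding a hemimethylated CpG hairpin DNA probe; 0% = median of test compound wells and 100% = reference inhibitor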
LEDGF integ inh: blocks HIV-1 LEDGF/p75-dependent DNA integration; actives 0.64% (n = 370,000); TR-FRET IN-LEDGF/p75 DNA integration, Eu/Cy5; AID 743269; inhibition, % at 3.7 µM;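 active means inhibition above the screen-wide mean plus 3 SD, cut at about 13% in these data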;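 further: signal is the Cy5 over europium emission ratio at 671 and 618 nm; 0% = plate median of compound wells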
UHRF1 DNA bind: counter-screen for MBD2 inhibitors: human UHRF1 methylated DNA binding inhibitors; shares compounds with MBD2 inh; AID 720530; inhibition, % at 4.4 µM; actives 25% (n = 1,000); UHRF1 binding to methylated oligonucleotide, TR-FRET;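 further: UHRF1 SRA domain binding a labeled hemimethylated CpG hairpin DNA; 0% = vehicle only and 100% = reference inhibitor with vehicle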
MBD2 confirm: MBD2-DBD methyl-DNA binding inhibition, TR-FRET confirmation. shares compounds with MBD2 inh. TR-FRET MBD2-DBD binding to methylated oligonucleotide. inhibition, % at 4.4 µM. actives 26% (n = 1,000); in the data active means inhibition above about 14%
Numbers without * were called inactive; · = no result given. Unless noted, no stated cut-off is given here; in the data, active means inhibition above about 21%; inactive means the rest.

SMILES	rCAG RNA binder	CSN deneddyl inh	ATG4B inh	MBD2 inh	UHRF1 binding	LEDGF integ inh	UHRF1 DNA bind	MBD2 confirm
Cc1ccc(-c2cc(C(=O)NN=Cc3ccc(F)cc3)[nH]n2)cc1C	12	·	·	3	0	-4	·	·
COc1ccc(C(CC(=O)N2CCOCC2)C(C)C)cc1 (stereo unspecified)	-4	1	-3	15*	23*	7	7	3
COc1ccc(NC(=O)c2noc3c2CCC3)cc1	7	11	-7	13*	31*	5	17	8
COc1cccc(-c2nc(-c3ccc4c(c3)-c3ccccc3S4(=O)=O)c(-c3ccccc3)[nH]2)c1OC	19	3	0	-2	4	1	·	·
O=C1C(NC(=O)N2c3ccccc3C=Cc3ccccc32)CCCCN1Cc1cccc(Cl)c1 (stereo unspecified)	9	·	·	1	-1	-4	·	·
CN(C)CCNC(=O)c1cccc2nc3cccc(F)c3nc12	6	2	1	35*	23*	-3	35*	37*
CSCCCNc1nc(C)nc2c1nnn2Cc1ccccc1	1	·	·	-7	0	3	·	·
CCOC(=O)C1(Cc2ccccc2)CCN(Cc2ccc(C)cc2)CC1	-1	·	·	-5	-1	2	·	·
C[C@H](O)[C@@H]1CN2CCc3c([nH]c4c(-c5ccc6c(c5)OCO6)cccc34)[C@@H]2C[C@@H]1N(C)C(=S)NCCc1ccccc1	8	·	·	-3	-2	5	·	·
C#CCCN([C@H](C(=O)OC)C(C)CC)S(=O)(=O)c1ccccc1Br (stereo partly specified)	3	·	·	-2	2	9	·	·
Cc1cccc(NC(=O)CNC(=O)c2cccc(-n3cccc3)c2)c1C	6	32	14	31*	69*	5	62*	44*
Cc1ccc(C(=O)NCC(=O)NC2CCC(C)CC2)s1 (stereo unspecified)	0	3	-2	98*	-1	0	4	1
CCSc1nc(O)c(Cc2ccccc2)c(=O)[nH]1	-2	-5	-9	13*	14	-1	4	6
CCNC(=O)C1(C)CCN(Cc2ccc(OC(F)(F)F)cc2)C1 (stereo unspecified)	-2	0	·	29*	1	0	11	6
CC1=NNC(=O)C1CCC(=O)N/N=C/c1ccccc1 (stereo unspecified)	2	-2	4	27*	-1	-5	7	2
COc1cccc(CC(=O)Nc2ccc(S(=O)(=O)N3CCCCC3)cc2)c1	3	-5	-9	13*	1	-1	5	3
CCC[C@H]1[C@@H](NC(=O)c2cccc(C(F)(F)F)c2)CC[C@@]23CCCN2C(=O)CCC[C@@H]13	·	·	·	3	1	1	·	·
C/C=C/C(=O)Nc1cccc(C2=NOC3(C2)C[C@@H](C(N)=O)N(C(=O)c2cc([N+](=O)[O-])cc([N+](=O)[O-])c2)C3)c1 (stereo partly specified)	8	2	-20	16*	3	-1	2	3
C=CCn1c(O)c(N=Nc2ccccc2)c2ccccc21	7	6	7	-4	0	-4	·	·
CC1(C)CC(=O)C2=C(C1)OC(N)=C(C#N)[C@@H]2c1ccccc1[N+](=O)[O-]	-10	-32	1	18*	-2	1	4	2
Cc1ccccc1OCC(=O)NCc1ccccc1	-6	-1	-6	-4	-1	0	·	·
COc1ccccc1-c1cc(NC=O)c2ncc(-c3cccc(C(F)(F)F)c3)n2c1	6	4	·	-2	0	-3	·	·
CCCOc1ccc(N2C(=O)CC(N(Cc3ccco3)C(=O)CCC(=O)O)C2=O)cc1 (stereo unspecified)	3	-1	-2	16*	2	-3	4	2
COC(=O)[C@]12C[C@H](CC(=O)NCCCCc3ccccc3)C(=O)N(CCc3ccc(OC)c(OC)c3)C1=C[C@H](C(C)(C)C)O[C@@H]2C	4	·	·	-1	-1	-3	·	·
COc1ccccc1N1CCN(C(=O)C(C)CS(=O)(=O)c2ccc3c(c2)NC(=O)CS3)CC1 (stereo unspecified)	4	2	3	77*	83*	57*	15	8
SMILES	rCAG RNA binder	CSN deneddyl inh	ATG4B inh	MBD2 inh	UHRF1 binding	LEDGF integ inh	UHRF1 DNA bind	MBD2 confirm
COc1cc2cc(CCCOC(=O)c3ccc(C(F)(F)F)cc3)oc(=O)c2cc1OC	-2	-2	-9	20*	2	2	2	8
Cc1c(C(N)=O)cc([N+](=O)[O-])cc1[N+](=O)[O-]	1	-3	-8	17*	23*	2	5	2
COCCCNC(=O)c1cc2c(=O)n3cccc(C)c3nc2n(C(C)C)c1=N	-2	4	-9	14*	22*	4	3	2
Cc1c(C(=O)Nc2cccc(Cl)c2)c2ccccn2c1CCc1ccncc1	-1	4	-8	0	-1	0	·	·
C=C(C)C(=O)Nc1cccc(C2=NOC3(C2)C[C@H](C(N)=O)N(C(=O)c2ccccc2C(=O)c2ccccc2)C3)c1 (stereo partly specified)	0	17	11	31*	80*	12	67*	42*
Cc1ccc(S(=O)(=O)N2CCOCC2)cc1C(=O)OCC(=O)NCc1ccc2c(c1)OCO2	1	-4	-3	16*	33*	-3	6	2
CN(CC#Cc1ccccc1)C(N)=NC(=O)/C=C/c1cccc(C(F)(F)F)c1	1	·	·	5	0	1	·	·
C[C@H](CO)N1C[C@H](C)[C@@H](CN(C)S(=O)(=O)c2cccs2)Oc2c(NC(=O)Nc3ccccc3)cccc2C1=O	9	0	4	2	4	-2	·	·
COc1ccc(OC)c(S(=O)(=O)N2CCC(C(=O)NCc3cccs3)CC2)c1	4	·	·	-1	2	2	·	·
COc1ccc(-n2nnnc2-c2ccc(S(C)(=O)=O)cc2Cl)cc1	16	-3	-10	13*	24*	5	1	5
Cc1ccccc1Cn1cc(CN2[C@H](CC(C)C)COc3cc(Br)ccc3S2(=O)=O)nn1	3	·	·	0	-4	-1	·	·
CC(=O)NC(=S)Nc1ccc(-c2nc3ccc(C)cc3s2)cc1	4	0	-3	-5	0	-3	·	·
O=C(O)CCCCC1CCSS1 (stereo unspecified)	26	35*	-2	22*	48*	1	36*	16*

Assay outcomes (PubChem BioAssay)
